# Test results taken from ChEMBL document CHEMBL3769385 (J Med Chem, 2016).
# Calls of active or inactive are those of the source.
# How the values were obtained:
# [1] = biological target: 5-hydroxytryptamine receptor 7 (Homo sapiens, UniProt P34969); assay: Binding affinity to human 5HT7 receptor by radioligand binding assay
# [2] = test system: Mus musculus; assay: Cataleptic activity in C57BL/6J mouse at 0.01 to 30 mg/kg, ip measured after 60 mins; type: ADME, organism-based; conditions: in vivo, 1 h
# [3] = biological target: 5-hydroxytryptamine receptor 6 (Homo sapiens, UniProt P50406); assay: Binding affinity to human 5HT6 receptor by radioligand binding assay
# Sequence of 5-hydroxytryptamine receptor 6 (P50406 whole entry): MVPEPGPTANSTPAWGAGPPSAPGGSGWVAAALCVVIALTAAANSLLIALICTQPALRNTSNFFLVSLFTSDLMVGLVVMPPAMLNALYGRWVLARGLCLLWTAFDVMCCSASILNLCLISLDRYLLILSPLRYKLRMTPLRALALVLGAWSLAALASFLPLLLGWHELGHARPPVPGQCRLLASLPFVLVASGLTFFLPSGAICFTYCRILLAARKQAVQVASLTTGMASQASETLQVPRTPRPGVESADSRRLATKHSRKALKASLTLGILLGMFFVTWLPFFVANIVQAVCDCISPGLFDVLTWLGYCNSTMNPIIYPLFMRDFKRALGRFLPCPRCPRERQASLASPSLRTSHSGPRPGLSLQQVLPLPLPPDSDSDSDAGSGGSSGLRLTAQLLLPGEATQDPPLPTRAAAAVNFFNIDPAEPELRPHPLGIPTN
# [4] = biological target: T1, Alpha-2C adrenergic receptor (Homo sapiens, UniProt P18825); assay: Binding affinity to human alpha-2C adrenergic receptor by radioligand binding assay
# T1 sequence (P18825 whole entry): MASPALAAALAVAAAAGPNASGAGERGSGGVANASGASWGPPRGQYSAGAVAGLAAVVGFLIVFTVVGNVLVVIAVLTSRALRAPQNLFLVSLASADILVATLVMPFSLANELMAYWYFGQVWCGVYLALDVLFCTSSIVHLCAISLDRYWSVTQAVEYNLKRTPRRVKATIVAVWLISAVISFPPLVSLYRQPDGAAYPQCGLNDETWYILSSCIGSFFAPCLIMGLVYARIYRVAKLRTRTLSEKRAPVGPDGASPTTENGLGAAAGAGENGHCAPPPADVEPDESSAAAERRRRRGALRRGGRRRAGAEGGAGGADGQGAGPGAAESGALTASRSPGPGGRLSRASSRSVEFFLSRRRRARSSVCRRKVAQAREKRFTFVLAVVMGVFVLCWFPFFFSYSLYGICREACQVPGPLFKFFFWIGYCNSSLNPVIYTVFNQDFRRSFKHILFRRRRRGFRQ
# [5] = biological target: T2, 5-hydroxytryptamine receptor 1A (Homo sapiens, UniProt P08908); assay: Binding affinity to human 5HT1A receptor by radioligand binding assay
# T2 sequence (P08908 whole entry): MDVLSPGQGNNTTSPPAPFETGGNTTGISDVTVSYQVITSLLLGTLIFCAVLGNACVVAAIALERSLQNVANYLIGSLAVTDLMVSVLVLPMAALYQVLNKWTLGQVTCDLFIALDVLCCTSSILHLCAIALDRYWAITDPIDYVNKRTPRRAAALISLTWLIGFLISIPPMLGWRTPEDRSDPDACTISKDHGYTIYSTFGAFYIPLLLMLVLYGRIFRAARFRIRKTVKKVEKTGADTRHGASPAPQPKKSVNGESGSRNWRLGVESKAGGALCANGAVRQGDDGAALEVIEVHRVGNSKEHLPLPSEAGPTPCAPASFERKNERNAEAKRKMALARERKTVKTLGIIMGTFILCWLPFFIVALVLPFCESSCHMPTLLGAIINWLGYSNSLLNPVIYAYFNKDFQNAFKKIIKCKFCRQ
# [6] = Binding affinity to sigma 2 receptor (unknown origin) by radioligand binding assay; set-up: species or system Homo sapiens
# [7] = biological target: D(2) dopamine receptor (Homo sapiens, UniProt P14416); assay: Binding affinity to human dopamine D2 receptor by radioligand binding assay
# Sequence of D(2) dopamine receptor (P14416 whole entry): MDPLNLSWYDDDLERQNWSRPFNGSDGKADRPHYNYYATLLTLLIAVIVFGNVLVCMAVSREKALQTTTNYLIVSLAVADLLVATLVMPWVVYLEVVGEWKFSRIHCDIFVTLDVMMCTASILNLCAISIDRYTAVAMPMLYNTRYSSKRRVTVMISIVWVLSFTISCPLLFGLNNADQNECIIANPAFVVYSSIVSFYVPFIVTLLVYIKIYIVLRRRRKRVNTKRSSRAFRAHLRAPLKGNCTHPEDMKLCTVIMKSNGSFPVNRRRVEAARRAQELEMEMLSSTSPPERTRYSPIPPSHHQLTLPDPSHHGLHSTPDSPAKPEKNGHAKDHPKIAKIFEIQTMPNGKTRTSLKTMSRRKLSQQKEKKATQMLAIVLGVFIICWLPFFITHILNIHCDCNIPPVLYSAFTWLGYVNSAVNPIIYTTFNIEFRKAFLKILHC
# [8] = biological target: T3, Alpha-2A adrenergic receptor (Homo sapiens, UniProt P08913); assay: Binding affinity to human alpha-2A adrenergic receptor by radioligand binding assay
# T3 sequence (P08913 whole entry): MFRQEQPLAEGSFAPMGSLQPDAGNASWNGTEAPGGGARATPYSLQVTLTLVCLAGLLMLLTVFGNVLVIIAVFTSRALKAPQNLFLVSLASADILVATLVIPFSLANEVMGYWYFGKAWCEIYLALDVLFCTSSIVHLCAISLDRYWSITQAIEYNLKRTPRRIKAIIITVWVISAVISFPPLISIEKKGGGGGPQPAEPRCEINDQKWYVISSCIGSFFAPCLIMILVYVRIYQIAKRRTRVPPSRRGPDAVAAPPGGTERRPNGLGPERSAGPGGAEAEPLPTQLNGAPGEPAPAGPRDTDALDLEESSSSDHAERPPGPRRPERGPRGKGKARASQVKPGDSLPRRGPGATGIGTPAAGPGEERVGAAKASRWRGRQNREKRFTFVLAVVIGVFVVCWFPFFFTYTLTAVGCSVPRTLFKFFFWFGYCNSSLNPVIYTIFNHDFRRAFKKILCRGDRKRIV
# [9] = biological target: Histamine H2 receptor (Homo sapiens, UniProt P25021); assay: Binding affinity to histamine H2 receptor (unknown origin) by radioligand binding assay
# Sequence of Histamine H2 receptor (P25021 whole entry): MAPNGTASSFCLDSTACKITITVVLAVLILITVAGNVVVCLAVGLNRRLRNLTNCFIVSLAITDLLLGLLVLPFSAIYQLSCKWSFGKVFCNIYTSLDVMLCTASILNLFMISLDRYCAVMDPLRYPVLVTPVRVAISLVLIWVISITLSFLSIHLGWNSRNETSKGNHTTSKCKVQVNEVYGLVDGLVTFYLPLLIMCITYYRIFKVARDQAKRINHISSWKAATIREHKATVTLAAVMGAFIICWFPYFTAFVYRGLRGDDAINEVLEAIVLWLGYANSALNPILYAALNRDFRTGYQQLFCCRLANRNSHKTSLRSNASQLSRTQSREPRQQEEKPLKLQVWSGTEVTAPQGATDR
# [10] = biological target: T4, D(4) dopamine receptor (Homo sapiens, UniProt P21917); assay: Binding affinity to human dopamine D4 receptor by radioligand binding assay
# T4 sequence (P21917 whole entry): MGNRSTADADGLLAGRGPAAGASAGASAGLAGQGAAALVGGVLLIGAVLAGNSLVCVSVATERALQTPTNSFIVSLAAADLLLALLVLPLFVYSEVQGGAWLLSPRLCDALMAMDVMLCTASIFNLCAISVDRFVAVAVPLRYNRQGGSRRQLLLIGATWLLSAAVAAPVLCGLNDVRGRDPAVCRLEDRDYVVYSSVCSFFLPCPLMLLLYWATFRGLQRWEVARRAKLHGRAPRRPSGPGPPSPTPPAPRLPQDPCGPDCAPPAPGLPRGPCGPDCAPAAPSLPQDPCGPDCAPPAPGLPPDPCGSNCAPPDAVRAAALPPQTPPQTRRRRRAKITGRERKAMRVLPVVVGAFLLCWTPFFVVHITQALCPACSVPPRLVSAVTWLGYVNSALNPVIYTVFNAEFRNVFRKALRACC
# [11] = biological target: Sodium-dependent serotonin transporter (Homo sapiens, UniProt P31645); assay: Binding affinity to human SERT by radioligand binding assay
# Sequence of Sodium-dependent serotonin transporter (P31645 whole entry): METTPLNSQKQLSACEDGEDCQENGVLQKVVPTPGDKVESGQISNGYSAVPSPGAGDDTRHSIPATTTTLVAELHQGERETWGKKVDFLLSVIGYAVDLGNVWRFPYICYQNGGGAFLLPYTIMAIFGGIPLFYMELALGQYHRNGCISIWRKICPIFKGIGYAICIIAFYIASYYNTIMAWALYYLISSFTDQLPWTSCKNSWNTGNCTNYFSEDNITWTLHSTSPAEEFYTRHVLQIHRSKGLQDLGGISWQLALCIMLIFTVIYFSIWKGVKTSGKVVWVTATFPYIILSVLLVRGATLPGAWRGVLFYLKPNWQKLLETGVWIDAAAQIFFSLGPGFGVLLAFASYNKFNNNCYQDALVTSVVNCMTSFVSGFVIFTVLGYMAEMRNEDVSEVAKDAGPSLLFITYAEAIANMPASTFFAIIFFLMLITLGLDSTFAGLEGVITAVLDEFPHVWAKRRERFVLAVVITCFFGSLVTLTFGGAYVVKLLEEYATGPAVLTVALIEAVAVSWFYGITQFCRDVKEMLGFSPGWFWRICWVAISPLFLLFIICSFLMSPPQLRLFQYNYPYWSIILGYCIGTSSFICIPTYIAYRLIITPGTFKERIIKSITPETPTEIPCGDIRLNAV
# [12] = biological target: Beta-2 adrenergic receptor (Homo sapiens, UniProt P07550); assay: Binding affinity to human beta-2 adrenergic receptor by radioligand binding assay
# Sequence of Beta-2 adrenergic receptor (P07550 whole entry): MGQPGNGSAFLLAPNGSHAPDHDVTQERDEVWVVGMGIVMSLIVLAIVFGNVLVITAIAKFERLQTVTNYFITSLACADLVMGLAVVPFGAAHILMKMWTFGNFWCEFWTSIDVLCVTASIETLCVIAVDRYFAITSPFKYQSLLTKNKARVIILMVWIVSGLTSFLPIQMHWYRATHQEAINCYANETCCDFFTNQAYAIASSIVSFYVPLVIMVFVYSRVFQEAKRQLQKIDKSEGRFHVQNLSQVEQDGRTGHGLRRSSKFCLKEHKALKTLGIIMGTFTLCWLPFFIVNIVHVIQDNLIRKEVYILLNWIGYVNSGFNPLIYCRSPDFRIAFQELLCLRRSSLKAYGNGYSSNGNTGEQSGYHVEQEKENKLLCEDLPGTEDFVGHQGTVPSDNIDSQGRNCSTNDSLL
# [13] = biological target: D(3) dopamine receptor (Homo sapiens, UniProt P35462); assay: Binding affinity to dopamine D3 receptor (unknown origin) by radioligand binding assay
# Sequence of D(3) dopamine receptor (P35462 whole entry): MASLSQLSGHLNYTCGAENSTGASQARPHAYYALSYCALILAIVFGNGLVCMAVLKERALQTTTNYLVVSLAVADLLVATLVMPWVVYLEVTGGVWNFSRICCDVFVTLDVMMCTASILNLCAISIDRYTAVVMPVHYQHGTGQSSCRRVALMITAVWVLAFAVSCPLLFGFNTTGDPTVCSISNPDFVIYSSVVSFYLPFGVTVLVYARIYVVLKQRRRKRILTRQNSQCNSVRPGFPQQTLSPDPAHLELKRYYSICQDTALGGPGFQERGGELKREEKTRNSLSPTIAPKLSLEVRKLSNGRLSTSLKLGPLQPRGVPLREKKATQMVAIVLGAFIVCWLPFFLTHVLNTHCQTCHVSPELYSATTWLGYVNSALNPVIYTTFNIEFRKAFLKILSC
# [14] = biological target: T5, Muscarinic acetylcholine receptor M5 (Homo sapiens, UniProt P08912); assay: Binding affinity to human muscarinic acetylcholine M5 receptor by radioligand binding assay
# T5 sequence (P08912 whole entry): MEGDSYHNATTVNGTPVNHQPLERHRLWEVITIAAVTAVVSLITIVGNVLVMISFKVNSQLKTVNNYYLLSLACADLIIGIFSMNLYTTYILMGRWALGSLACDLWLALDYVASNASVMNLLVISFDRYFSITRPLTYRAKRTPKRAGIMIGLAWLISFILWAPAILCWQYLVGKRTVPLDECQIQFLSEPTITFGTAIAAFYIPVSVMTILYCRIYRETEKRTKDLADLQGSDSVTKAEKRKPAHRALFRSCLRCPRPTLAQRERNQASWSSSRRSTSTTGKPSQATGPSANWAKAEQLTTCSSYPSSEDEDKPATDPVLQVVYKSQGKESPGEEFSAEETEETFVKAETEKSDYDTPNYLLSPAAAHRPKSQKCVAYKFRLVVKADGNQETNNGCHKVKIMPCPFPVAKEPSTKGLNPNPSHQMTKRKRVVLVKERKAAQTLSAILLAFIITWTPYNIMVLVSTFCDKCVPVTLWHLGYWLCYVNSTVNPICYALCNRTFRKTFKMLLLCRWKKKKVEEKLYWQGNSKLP
# [15] = biological target: 5-hydroxytryptamine receptor 2B (Homo sapiens, UniProt P41595); assay: Agonist activity at recombinant human 5HT2B receptor expressed in Flp-In-293 cells assessed as calcium flux at 10 uM by FLIPR assay relative to 5-HT; type: functional, cell-based
# Sequence of 5-hydroxytryptamine receptor 2B (P41595 whole entry): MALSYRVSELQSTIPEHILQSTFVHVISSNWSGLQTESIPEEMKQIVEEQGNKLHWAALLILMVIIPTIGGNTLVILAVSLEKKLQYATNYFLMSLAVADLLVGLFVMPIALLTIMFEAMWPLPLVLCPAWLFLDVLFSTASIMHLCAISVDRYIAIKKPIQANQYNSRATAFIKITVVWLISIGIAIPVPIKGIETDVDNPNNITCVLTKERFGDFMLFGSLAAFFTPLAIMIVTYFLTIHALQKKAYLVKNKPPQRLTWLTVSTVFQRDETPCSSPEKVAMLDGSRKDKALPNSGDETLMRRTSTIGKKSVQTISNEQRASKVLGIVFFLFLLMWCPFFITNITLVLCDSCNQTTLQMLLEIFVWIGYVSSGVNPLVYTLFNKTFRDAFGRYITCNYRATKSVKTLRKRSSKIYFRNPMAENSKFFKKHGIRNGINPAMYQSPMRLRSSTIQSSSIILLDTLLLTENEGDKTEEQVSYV
# [16] = test system: Mus musculus; assay: Cataleptic activity in ip dosed C57BL/6J mouse measured after 60 mins; type: organism-based; conditions: in vivo, 1 h
# In short: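 Male C57BL/6J mice, n = 8–10/treatment/time-point, front paws placed on a 2.5 mm horizontal bar with rear paws on the bench, tested at baseline and then injected with vehicle, haloperidol (0.01–10 mg/kg) or test agent (0.01–30 mg/kg). Separate groups were scored at 60 min as time until paw removal, with a 60 s cut-off.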
# [17] = test system: Mus musculus; assay: Cognitive enhancing effect in NR1-KD mouse hypoglutamatergic model of schizophrenia assessed as reduction in duration of object exploration during testing at 0.5 to 1 mg/kg, ip administered for 30 mins measured for 3 days relative to wild type mouse; type: functional, organism-based
# In short: (§1)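 Three daily 5-min trials: empty-chamber acclimation, two identical objects, then 24 h later one familiar plus one novel object (long-term memory). Sessions video-recorded; time spent investigating objects scored at training and testing.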
# [18] = test system: Mus musculus; assay: Restoration of AMPH-disrupted 4 to 12 dB prepulse inhibition in C57BL/6J mouse at 0.5 to 1 mg/kg, ip administered for 10 mins followed by AMPH challenge; type: functional, organism-based
# In short: (§2)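 Adult male C57BL/6 mice, n = 8–11/group, given vehicle or 0.5–4 mg/kg, then vehicle or 3 mg/kg amphetamine 10 min later. After 10 min acclimation in a startle chamber, 42 trials were run: 18 pulse-only (120 dB), 18 prepulse-pulse (4, 8, 12 dB prepulses) and 6 null. Peak startle (arbitrary units) was taken within 65 ms of pulse onset.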
# [19] = test system: Mus musculus; assay: Increase in AMPH-disrupted 4 to 12 dB prepulse inhibition in C57BL/6J mouse at 4 mg/kg, ip administered for 10 mins followed by AMPH challenge; type: functional, organism-based; in short: as §2
# [20] = test system: Mus musculus; assay: Suppression of AMPH-stimulated hyperlocomotion in C57BL/6J mouse assessed as reduction in distance travelled in open field at 2 mg/kg, ip administered for 15 mins followed by AMPH challenge measured after 105 mins; type: functional, organism-based
# In short: (§3)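 Mice, n = 7–10/treatment, injected with vehicle or 2–30 mg/kg and placed in an open field monitored by infrared beams. After 15 min baseline, they were given vehicle or 3 mg/kg d-amphetamine and recorded for a further 105 min. Distance travelled was taken in 5-min bins or as a cumulative value over 15 min baseline plus 75 min post-amphetamine.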
# [21] = test system: Mus musculus; assay: Attenuation of novel object recognition memory in wild type mouse assessed as decrease in preference for novel object at 1 mg/kg, ip administered for 30 mins measured for 3 days; type: functional, organism-based; in short: as §1
# [22] = test system: Mus musculus; assay: Cognitive enhancing effect in NR1-KD mouse hypoglutamatergic model of schizophrenia assessed as reduction in duration of object exploration during training at 0.5 to 1 mg/kg, ip administered for 30 mins measured for 3 days relative to wild type mouse; type: functional, organism-based; in short: as §1
# [23] = test system: Mus musculus; assay: Suppression of AMPH-stimulated hyperlocomotion in C57BL/6J mouse assessed as reduction in distance travelled in open field at 5 to 30 mg/kg, ip administered for 15 mins followed by AMPH challenge measured after 105 mins; type: functional, organism-based; in short: as §3
# [24] = test system: Mus musculus; assay: Increase in AMPH-disrupted 4 to 12 dB prepulse inhibition in C57BL/6J mouse at 2 mg/kg administered for 10 mins followed by AMPH challenge; type: functional, organism-based; in short: as §2
# [25] = test system: Mus musculus; assay: Reduction in 120 dB acoustic stimulus-induced pulse-only response in C57BL/6J mouse at 0.5 to 2 mg/kg dose followed by AMPH challenge; type: functional, organism-based; in short: as §2
# [26] = test system: Mus musculus; assay: Cognitive enhancing effect in NR1-KD mouse hypoglutamatergic model of schizophrenia at 0.5 to 1 mg/kg, ip administered for 30 mins measured for 3 days by novel object recognition memory test; type: functional, organism-based; in short: as §1
# [27] = test system: Mus musculus; assay: Effect on 120 dB acoustic stimulus-induced pulse-only response in C57BL/6J mouse at 4 mg/kg, ip administered for 10 mins; type: functional, organism-based; in short: as §2
# [28] = test system: Mus musculus; assay: Effect on 120 dB acoustic stimulus-induced pulse-only response in C57BL/6J mouse at 4 mg/kg, ip administered for 10 mins followed by AMPH challenge; type: functional, organism-based; in short: as §2
# Sequence of 5-hydroxytryptamine receptor 7 (P34969 whole entry): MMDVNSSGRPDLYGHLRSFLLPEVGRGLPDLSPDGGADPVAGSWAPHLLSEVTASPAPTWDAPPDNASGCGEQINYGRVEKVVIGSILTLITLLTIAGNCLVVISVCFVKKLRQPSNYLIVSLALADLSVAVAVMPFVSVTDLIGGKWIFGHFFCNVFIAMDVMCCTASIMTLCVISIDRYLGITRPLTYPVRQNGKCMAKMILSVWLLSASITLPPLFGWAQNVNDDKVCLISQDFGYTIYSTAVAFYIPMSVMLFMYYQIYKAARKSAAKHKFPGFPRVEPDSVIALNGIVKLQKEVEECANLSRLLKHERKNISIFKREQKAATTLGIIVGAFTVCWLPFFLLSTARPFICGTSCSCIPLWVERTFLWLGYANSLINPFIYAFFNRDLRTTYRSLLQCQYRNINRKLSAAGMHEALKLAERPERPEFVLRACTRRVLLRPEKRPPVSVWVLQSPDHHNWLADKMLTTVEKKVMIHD
compound,measurement,setting,value
"C=CCOc1cc(F)c(F)cc1C1CC1CN.Cl (single isomer, unassigned; (+))",Ki,[1]; read-out: Ki,1270 nM
same,Ki,[1]; read-out: pKi (converted),1020 nM
same,Activity,[2],Non-toxic
same,Ki,[3]; read-out: Ki,111 nM
same,Ki,[3]; read-out: pKi (converted),115 nM
same,Ki,[4],278 nM
same,Ki,[5]; read-out: Ki,750 nM
same,Ki,[5]; read-out: pKi (converted),933 nM
same,Ki,[6],2110 nM
same,pKi,[6],5.68
same,Ki,[7],4900 nM
same,Ki,[8]; read-out: Ki,661 nM
same,Ki,[8]; read-out: pKi (converted),166 nM
same,Ki,[9],3390 nM
same,Ki,[10],1680 nM
same,Ki,[11],1260 nM
same,Ki,[12],807 nM
same,Ki,[13]; read-out: Ki,201 nM
same,Ki,[13]; read-out: pKi (converted),195 nM
same,Ki,[14],2840 nM
"C=CCOc1cc(F)c(F)cc1C1CC1CN (single isomer, unassigned; (-))",Emax,[15],< 15%
O=C(CCCN1CCC(O)(c2ccc(Cl)cc2)CC1)c1ccc(F)cc1 [HALOPERIDOL],Activity,[16],Dose-dependent effect
"C=CCOc1cc(F)c(F)cc1C1CC1CN (single isomer, unassigned; (+))",Activity,[17],Active
same,Activity,[18],Active
same,Activity,[19],inactive
same,Activity,[20],inactive
same,Activity,[21],Active
same,Activity,[22],Active
same,Activity,[23],Dose-dependent effect
same,Activity,[24],Active
same,Activity,[25],Active
same,Activity,[26],Active
same,Activity,[27],inactive
same,Activity,[28],inactive
